Measurements published in article PMC6589821 (Bioorganic & medicinal chemistry, 2019).
Entries after “also recorded” stand apart in the source; their conditions may differ.

Columns and labels:
[1] = system: pseudotyped HIV; conditions: earlier work; cited from earlier work
[2] = system: p160 Gag-Pol; conditions: earlier work; cited from earlier work
[3] = system: HIV-1 FSS RNA; test: SPR binding to immobilised HIV-1 FSS RNA; conditions: for ka / kd: SPR, 1:1 Langmuir fit, average of four curves
[4] = system: HIV IIIB; conditions: earlier work; cited from earlier work
[5] = system: HIV-1 AD.MDR01; conditions: patient-derived strain; cited from earlier work
[6] = system: HEK293FT cells; test: WST-1 cytotoxicity assay; assay type: cell-based; conditions: 24 hours
[7] = system: HIV-1 FSS RNA; test: Competitive SPR assay with excess yeast tRNA in solution; assay type: binding
Procedure, shortened: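 Streptavidin was coupled by EDC/NHS onto a CM5 chip, then ethanolamine-blocked; about 2000 RU of biotinylated HIV-1 FSS RNA (refolded 3 min at 75 °C in HBS, pH 7.4) was captured on one flow cell. Analyte was injected with or without excess bulk yeast tRNA at 80 μL/min for 1 min in HBS. At least two injections per condition.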

[8] = system: HIV-1 FSS RNA; test: Competition dialysis, HIV-1 FSS hairpin; assay type: binding; conditions: 2.0 μM compound, 2.5 μM RNA, 36 hours, 8 competing human hairpins
Procedure, shortened: (§1)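 RNA hairpins refolded at 2.5 μM in PBS with 1 mM EDTA (3 min 25 °C, 3 min 90 °C, 5 min 27 °C). Duplicate dialysis tubes (MWCO 3500) of RNA, plus an RNA-free control, dialysed 36 h against 2.0 μM test compound in PBS. Bound compound released with 1% Triton X-100 (final). Total compound per tube quantified by HPLC against a calibration curve.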

[9] = system: IRF5 RNA; test: Competition dialysis, IRF5 mRNA hairpin; assay type: binding, human; conditions: 2.0 μM compound, 2.5 μM RNA, 36 hours
Procedure, shortened: as §1

[10] = system: hairpin derived from BDNF; test: Competition dialysis, BDNF mRNA hairpin; assay type: binding, human; conditions: 2.0 μM compound, 2.5 μM RNA, 36 hours
Procedure, shortened: as §1

Structure (SMILES) | ka [3] | kd [3] | other results
CCc1nc2cc3ccccc3cc2cc1C(=O)N[C@@H](C/C=C\C[C@H](NC(=O)c1cc2cc3ccccc3cc2nc1CC)C(=O)N1CCC[C@H]1C(=O)N[C@@H](Cc1ccccc1)C(=O)NCCCN)C(=O)N1CCC[C@H]1C(=O)N[C@@H](Cc1ccccc1)C(=O)NCCCN [Compound 2] | – | – | effect on pseudotyped HIV [1]: inhibited both production and infectivity; p160 Gag-Pol level in virus (Western blot) [2]: concentration-dependent increases in p160 Gag-Pol
CCc1nc2cc3ccccc3cc2cc1C(=O)N(C)[C@@H](CCn1cc(C[C@@H](C(=O)N2CCC[C@H]2C(=O)N(C)[C@@H](Cc2ccccc2)C(=O)NCCCN)N(C)C(=O)c2cc3cc4ccccc4cc3nc2CC)nn1)C(=O)N1CCC[C@H]1C(=O)N(C)[C@@H](Cc1ccccc1)C(=O)NCCCN [Compound 3] | 190000 M⁻¹ s⁻¹ | 0.003 s⁻¹ | inhibition of laboratory strain HIV-1 IIIB [4]: inhibited; inhibition of multidrug resistant strain [5]: inhibited; effect on pseudotyped HIV [1]: inhibited both production and infectivity; p160 Gag-Pol level in virus (Western blot) [2]: concentration-dependent increases in p160 Gag-Pol
CN(C(=O)c1cnc2ccccc2c1)[C@@H](CCn1cc(C[C@@H](C(=O)N2CCC[C@H]2C(=O)N(C)[C@@H](Cc2ccccc2)C(=O)NCCCN)N(C)C(=O)c2cnc3ccccc3c2)nn1)C(=O)N1CCC[C@H]1C(=O)N(C)[C@@H](Cc1ccccc1)C(=O)NCCCN [Compound 6] | 56600 M⁻¹ s⁻¹ | 0.00226 s⁻¹ | fold lower affinity for the FSS than compound 3 ([3]; KD ratio versus 3): 4 fold; change of binding constant with versus without excess tRNA ([7]; SPR traces with and without excess tRNA): within statistical error; also recorded: little impact on binding; binding among hairpins in competition dialysis [8]: preferentially binds to HIV-1 FSS; binding in competition dialysis [9]: appreciably bound; binding in competition dialysis [10]: appreciably bound
CN(C(=O)c1cnc2ccccc2c1)[C@@H](CCn1cc(C[C@@H](C(=O)N2C[C@H](O)C[C@H]2C(=O)N(C)[C@@H](Cc2ccccc2)C(=O)NCCCN)N(C)C(=O)c2cnc3ccccc3c2)nn1)C(=O)N1C[C@H](O)C[C@H]1C(=O)N(C)[C@@H](Cc1ccccc1)C(=O)NCCCN [Compound 7] | 67400 M⁻¹ s⁻¹ | 0.00542 s⁻¹ | –
CN(C(=O)c1cnc2ccccc2c1)[C@@H](CCn1cc(C[C@@H](C(=O)N2C[C@H](O)C[C@H]2C(=O)N(C)[C@@H](Cc2ccccc2)C(N)=O)N(C)C(=O)c2cnc3ccccc3c2)nn1)C(=O)N1C[C@H](O)C[C@H]1C(=O)N(C)[C@@H](Cc1ccccc1)C(N)=O [Compound 10] | 4090 M⁻¹ s⁻¹ | 0.00541 s⁻¹ | fold difference in KD between 10 and 6 ([3]; KD ratio 10 versus 6): 23 fold
NC[C@@H]1O[C@H](O[C@H]2[C@@H](O)[C@H](O[C@@H]3[C@@H](O)[C@H](N)C[C@H](N)[C@H]3O[C@H]3O[C@H](CN)[C@@H](O)[C@H](O)[C@H]3N)O[C@@H]2CO)[C@H](N)[C@@H](O)[C@@H]1O [Neomycin, neomycin, reference compound] | – | – | SPR signal for HIV-1 FSS binding with tRNA ([7]; 30 μM tRNA, 3-fold excess relative to neomycin): completely ablated

Now from value to compound, other results behind:

ka [3] | kd [3] | Structure (SMILES) | other results
64900 M⁻¹ s⁻¹ | 0.0237 s⁻¹ | CCc1nc2ccccc2cc1C(=O)N(C)[C@@H](CCn1cc(C[C@@H](C(=O)N2CCC[C@H]2C(=O)N(C)[C@@H](Cc2ccccc2)C(=O)NCCCN)N(C)C(=O)c2cc3ccccc3nc2CC)nn1)C(=O)N1CCC[C@H]1C(=O)N(C)[C@@H](Cc1ccccc1)C(=O)NCCCN [Compound 4] | effect on cellular metabolism (WST-1) [6]: significant effects below a concentration of 40 micromolar
14900 M⁻¹ s⁻¹ | 0.0068 s⁻¹ | CCc1nc2ccccc2cc1C(=O)N(C)[C@@H](CCn1cc(C[C@@H](C(=O)N2C[C@H](O)C[C@H]2C(=O)N(C)[C@@H](Cc2ccccc2)C(=O)NCCCN)N(C)C(=O)c2cc3ccccc3nc2CC)nn1)C(=O)N1C[C@H](O)C[C@H]1C(=O)N(C)[C@@H](Cc1ccccc1)C(=O)NCCCN [Compound 5] | –
1690 M⁻¹ s⁻¹ | 0.0207 s⁻¹ | CCc1nc2ccccc2cc1C(=O)N(C)[C@@H](CCn1cc(C[C@@H](C(=O)N2CCC[C@H]2C(=O)N(C)[C@@H](Cc2ccccc2)C(N)=O)N(C)C(=O)c2cc3ccccc3nc2CC)nn1)C(=O)N1CCC[C@H]1C(=O)N(C)[C@@H](Cc1ccccc1)C(N)=O [Compound 8] | –
